NALP1 inh: blocks the NALP1 inflammasome reconstituted in yeast; actives 0.61% (n = 280,000); inhibition, % at 10 µM; S. cerevisiae NALP1/ASC/caspase-1 growth, X-gal OD620, 72 h; AID 2071; in the data active = inhibition mostly above about 24%, no sharp cut-off; inactive = mostly below about 32%
IMP-1 inhibitor: blocks Pseudomonas aeruginosa IMP-1 metallo-beta-lactamase; purified IMP-1, nitrocefin hydrolysis, epi-absorbance fluorescence; inhibition, % at 5.6 µM; AID 1556; actives 0.45% (n = 290,000);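 active = inhibition above the mean plus 3 SD of all compounds in the same screening run, cut at about 4.5% in these data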;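 note: 0% = IMP-1 with DMSO and 100% = DMSO wells lacking enzyme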
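Assay system: purified IMP-1; Quantity: IMP-1 0.2 nM before substrate addition; Medium: HEPES buffer pH 7.1 with ZnSO4 and Brij 35; Incubation: 15 min enzyme–compound preincubation, then 25 min nitrocefin reaction, 25 °C; Signal: fluorescence quenching readout, ex 480/em 530 nm; Controls: DMSO with and without IMP-1; Repeats: singlicate testing.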
PolyA inh: inhibitors of polyadenylation in S. cerevisiae | actives 0.02% (n = 300,000) | S. cerevisiae SKY197-pL101 polyadenylation reporter, beta-gal luminescence; efflux-impaired pdr1/pdr3 knockout yeast; score 100 = 6 SD above DMSO | activity score, % at 12 µM;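 active = lowest replicate activity score at least 50, where 100 means six control SD above control mean; inconclusive = lowest score under 50 but half or more replicates reach 50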;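 note: yeast exposed to compound for 9 h at 30 °C; higher score means more reporter readthrough which indicates perturbed polyadenylation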
SUMO Mot1 rescue: inhibitors of SUMOylation pathway: yeast Mot1-301 growth rescue; actives 1% (n = 320,000); S. cerevisiae Mot1-301 growth rescue, ATP luminescence, 38.5C; percent above DMSO median, 100 means doubled; growth rescue, % at 18.8 µM;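 active = every valid replicate shows activation above 250% relative to neutral control wells; inactive = the rest, any valid replicate at or below 250%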;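 note: OY570 slx delta 5 strain wells were the positive control but not used for scaling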
NALP3 yeast inh: inhibitors of NALP3 inflammasome in yeast | Yeast reconstituted NLRP3/ASC/caspase-1, beta-gal luminescence, 24 h | inhibition, % at 10 µM | actives 0.39% (n = 330,000);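 active = inhibition of 50% or more; inactive = inhibition below 50%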;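 note: plate controls were induced DMSO wells for no effect and uninduced yeast grown without galactose for full effect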
VIM-2 inh: blocks Pseudomonas aeruginosa VIM-2 metallo-beta-lactamase; purified VIM-2, nitrocefin hydrolysis, epi-absorbance fluorescence; AID 1527; actives 0.89% (n = 290,000); inhibition, % at 5.6 µM;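 active = inhibition above the mean of all tested compounds plus 3 SD, cutoff set per screening run, cut at about 7.5% in these data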;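 note: red hydrolysis product quenches plate fluorescence so inhibitors raise well fluorescence; 0% = enzyme with DMSO and 100% = DMSO without enzyme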
NALP3 yeast conf: NALP3 inhibition confirmation in yeast | shares compounds with NALP3 yeast inh | yeast expressing human NALP3, luminescence | inhibition, % at 10 µM | actives 81% (n = 1,300); in the data active = inhibition above about 48%
Casp1 ASC ctr: active in yeast caspase-1-ASC counter-screen for NALP3 inhibitors | inhibition, % at 10 µM | yeast expressing Caspase-1-ASC, luminescence counter screen | shares compounds with NALP3 yeast inh | actives 66% (n = 1,000) | AID 488784
NALP3 retest: yeast NALP3 inhibition, confirmed on retest; AID 488794; shares compounds with NALP3 yeast inh; yeast expressing human NALP3, luminescence read-out; inhibition, % at 10 µM; actives 53% (n = 1,000)
Numbers without * were called inactive; i = inactive; u = inconclusive; x = no result given. A selection: hits, their analogues and other compounds. The true share with any hit is near 2.9%. Cut-off read from the data, not from the text of the source, unless noted: active = inhibition above about 50%; inactive = the rest.

SMILES	NALP1 inh	IMP-1 inhibitor	PolyA inh	SUMO Mot1 rescue	NALP3 yeast inh	VIM-2 inh	NALP3 yeast conf	Casp1 ASC ctr	NALP3 retest
Cc1ccc(C(=O)NNC(=S)NC(=O)c2ccc(Cl)cc2Cl)cc1	8	-2	-35	-16	51*	-5	66*	50*	49
O=C(Nc1cccc(Cl)c1N1CCOCC1)c1ccc(Br)o1	-1	-2	-34	22	15	-1	x	x	x
Cc1ccc(NC(=O)c2cccc3c2C(=O)N(C2CCCCC2)C3)c(Cl)c1	-6	-4	5	-5	10	-1	x	x	x
Fc1ccc2c(c1)C1OCCCC1C(c1ccccc1)N2 (stereo unspecified)	25	-2	-11	93	62*	0	32	x	x
Cc1ccccc1CN1CCSc2sccc2C1=O	11	-3	-10	21	58*	-2	37	37	38
CS/C(=N\S(=O)(=O)c1cccs1)Nc1ccc(F)c(Cl)c1	33	-1	7	232	-13	-1	x	x	x
CCCCCCCn1c(=O)c(C(=O)OC)c(N)c2ccccc21	10	-3	-11	160	68*	-1	61*	93*	84*
CCNC(=O)c1c(O)c2ccccc2[nH]c1=O	-23	1	17	-19	68*	-1	79*	53*	71*
Cc1ccc(CNC(=O)C(CC(C)C)OC(=O)c2ccco2)cc1 (stereo unspecified)	-54	-1	16	-7	-1	2	x	x	x
Cc1ccc2c(c1)c(N=Nc1cccc(C(=O)O)c1)c(O)n2C	-3	0	-18	3	16	-1	x	x	x
CCCNc1nc(C)cc(-c2cc(C(=O)NC3CCCC3)on2)n1	3	x	5	2	63*	x	81*	51*	34
CSCCC(NC(=O)c1ccccc1)C(=O)N1CC(C)OC(C)C1 (stereo unspecified)	x	x	x	0	4	x	x	x	x
O=C(Nc1ccc(Cl)cc1)Nc1ccc(Cl)c(Cl)c1	x	x	x	15	72*	x	72*	24	42
CO/N=C(\Cn1ncc(N2CCCC2)c(Cl)c1=O)c1ccc(Cl)cc1	22	-4	-16	3	70*	-3	73*	75*	60*
COc1ccc(NC(=O)CC2SC(N3CCOCC3)=NC2=O)cc1OC (stereo unspecified)	x	x	x	61	12	x	x	x	x
COc1ccc(NC(=O)c2cc(C)no2)cc1OC	5	-4	13	-27	3	-2	x	x	x
CN(C)C1=NC[C@H](Cc2ccccc2)N1CC1CCCCCC1	x	x	x	-1	5	x	x	x	x
Cc1c(Cl)sn(-c2ccc(Cl)cc2)c1=O	98*	-2	x	x	56*	-1	34	69*	50
COC(=O)c1ccc(/C=C(\C#N)c2ccccn2)cc1	1	2	-12	177	63*	2	52*	47	50
CCN(CC(=O)NC(=O)NCc1ccccc1)Cc1ccccc1	23	-2	-3	-6	18	-1	x	x	x
Cc1cccc(NCc2cc(Cl)ccc2O)n1	11	-2	6	-9	51*	-1	46	47	42
Cc1c(/C=C(\CC(=O)O)c2nc3ccccc3s2)cc(C#N)n1C	9	-2	0	-3	13	-1	x	x	x
O=C(NCCc1ccccc1)c1c(O)c2ccccc2[nH]c1=O	3	1	-19	-3	23	0	x	x	x
CC(=O)NCc1cc(-c2nn(C)c(=O)c3ccccc23)ccc1C	25	-5	4	-4	-3	2	x	x	x
CCn1c(SCc2nc3ccccc3[nH]2)nnc1-c1ccncc1	-3	-2	-14	-6	-1	-4	x	x	x
SMILES	NALP1 inh	IMP-1 inhibitor	PolyA inh	SUMO Mot1 rescue	NALP3 yeast inh	VIM-2 inh	NALP3 yeast conf	Casp1 ASC ctr	NALP3 retest
O=C(Nc1ccc(N2CCCCC2)cc1)C(Cl)c1ccccc1 (stereo unspecified)	21	-3	21	-16	50*	-5	56*	44	34
O=C(C1CCN(S(=O)(=O)c2cccc3cccnc23)CC1)N1CCn2c1nc1ccccc12	-6	-3	-7	-16	80*	1	90*	85*	87*
CCOc1ccccc1C(=O)Nc1cc(Cl)ccc1O	38	-3	13	24	52*	1	72*	66*	53*
CC(C)c1ccc(-c2csc(NC(=O)c3cccs3)c2C(=O)O)cc1	-7	0	19	24	71*	0	84*	76*	74*
CC(NC(=O)CCCCCNC(=O)N1CCn2c1nc1ccccc12)c1ccccc1 (stereo unspecified)	26	0	3	-7	-6	0	x	x	x
COc1ccc(CNS(=O)(=O)c2cc(-c3cc(C)no3)ccc2C)cc1OC	34	-1	-17	3	10	1	x	x	x
CC(=O)Oc1ccc(C(=O)Nc2ccccc2C(=O)Nc2ccc(C(=O)O)cc2)cc1	6	-1	2	44	5	0	x	x	x
CCCCCOc1ccc(CSc2n[nH]c(C)n2)cc1	22	-4	-69	-7	64*	1	75*	70*	82*
N#Cc1c(NC(=O)C(=O)NCCCN2CCOCC2)sc2c1CCCC2	20	-2	26	-14	11	0	x	x	x
CC(C)CC(=O)C1=C(O)C(=O)N(Cc2ccccc2)C1c1ccccc1 (stereo unspecified)	18	1	5	-8	17	0	x	x	x
CC(C)(C)C(=O)/C(=C\c1ccc([N+](=O)[O-])cc1)n1cncn1	55*	-2	-70	330*	74*	-3	65*	x	x
C[C@@]12C(=O)Nc3ccc(Cl)cc3C(=O)N1[C@H]1c3ccccc3OC[C@@H]1[C@@H]2c1ccccc1	x	x	x	543*	79*	x	91*	70*	66*
O=C(NCCC1=CCCCC1)c1c(O)nc2ccccn2c1=O	18	-3	69*	4	63*	-3	76*	52*	55*
O=C1c2ccsc2SCCN1Cc1ccc(F)cc1	13	-4	5	37	65*	-2	72*	63*	34
CCOC(=O)c1cnn(-c2cccc(Cl)c2)c1N	18	-1	-3	-5	56*	0	73*	53*	32
CCc1ccc(CNCc2cccs2)cc1	18	-3	8	5	6	-2	x	x	x
COc1ccc(Cn2c(=O)sc3ccccc3c2=O)cc1	-19	-4	x	x	51*	-2	60*	60*	43

Source: PubChem
